One assay has as its system Escherichia coli. Briefly: Antimicrobial activity against Escherichia coli PCM 2560 assessed as growth inhibition serial 2-fold dilution microtitre plate method. The class given is functional. The method, boiled down:
(§1)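 Bacterial MIC in Mueller Hinton Broth 2 (acid casein hydrolysate, beef extract, starch), pH 7.3. Growth was compared with control cultures and read on a microplate reader.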

The subject of a further assay is Candida albicans. Briefly: Antimicrobial activity against Candida albicans ATCC 10231 assessed as growth inhibition serial 2-fold dilution microtitre plate method. The class given is functional. The method, boiled down: (§2)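 MIC by serial 2-fold broth dilution in microtitre plates. Medium was YNB with ammonium sulfate as nitrogen source, pH 5.0. Growth was compared with control cultures and read on a microplate reader.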

The subject of assay [1] is Staphylococcus epidermidis. Nature of the assay: Antimicrobial activity against Staphylococcus epidermidis PCM 2118 assessed as growth inhibition serial 2-fold dilution microtitre plate method. The class given is functional. The essentials:
as §1

Assay [2] can be described thus: Binding affinity to immobilized artificial membrane PC DD2 (unknown origin) by UV/Vis detector model. The method, boiled down: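 HPLC on an IAM PC DD2 column (3 cm × 4.6 mm, 300 Å pores). Mobile phase 0.1 M phosphate buffer pH 7.2 at 1 mL/min, UV detection at 254 nm. Dead time t0 taken from citric acid retention. Capacity factor k'IAM = (tr − t0)/t0, reported as log k'IAM.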

The test system of another assay is Bacillus subtilis. Briefly: Antimicrobial activity against Bacillus subtilis ATCC 9372 assessed as growth inhibition serial 2-fold dilution microtitre plate method. The class given is functional. The method, boiled down: as §1
A further assay has as its system Nakaseomyces glabratus. Nature of the assay: Antimicrobial activity against Candida glabrata DSM 11226 assessed as growth inhibition serial 2-fold dilution microtitre plate method. It counts as functional. The essentials:
as §2

Assay [3] is described as follows: Inhibition of Candida albicans glucosamine-6-phosphate synthase assessed as glucosamine-6-phosphate by Elson-Morgan method. The essentials: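 Enzyme source: cell-free extract of C. albicans GlcN-6-P synthase overproduced in E. coli. Incubated 37 °C for 30 min, stopped by 100 °C for 1 min. GlcN-6-P measured by modified Elson-Morgan. IC50 is the concentration giving 50% inhibition.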

The test system of a further assay is Staphylococcus aureus. Briefly: Antimicrobial activity against Staphylococcus aureus ATCC 29213 assessed as growth inhibition serial 2-fold dilution microtitre plate method. It counts as functional. The method, boiled down:
as §1

The next assay concerns Candida parapsilosis. Briefly: Antimicrobial activity against Candida parapsilosis DSM 5784 assessed as growth inhibition serial 2-fold dilution microtitre plate method. Particulars: Lodderomyces parapsilosis. It counts as functional. The method, boiled down: as §2
Another assay concerns Pseudomonas aeruginosa. Nature of the assay: Antimicrobial activity against Pseudomonas aeruginosa ATCC 2756 assessed as growth inhibition serial 2-fold dilution microtitre plate method. It counts as functional. The method, boiled down: as §1

`COC(=O)/C=C/C(=O)NC[C@H](N)C(=O)O`: the MIC (in the assay on Escherichia coli; in the assay on Candida albicans; in assay [1]; in the assay with Bacillus subtilis; in the assay with Nakaseomyces glabratus; in the assay on Staphylococcus aureus) was greater than 2000 µg/mL in each case. The MIC in the assay on Candida parapsilosis and with Pseudomonas aeruginosa was greater than 2000 µg/mL in each case. Also, the log K in assay [2] was -0.812. Moreover, the IC50 in assay [3] was 4.03 µM.

On to `COC(=O)/C=C/C(=O)NC[C@H](N)C(N)=O.Cl`, for which the MIC in the assay with Escherichia coli is greater than 1020 µg/mL; in the assay on Candida albicans, 4 µg/mL; in assay [1], greater than 1020 µg/mL; with Bacillus subtilis it was greater than 1020 µg/mL; in the assay on Nakaseomyces glabratus it was greater than 1020 µg/mL; in the assay on Staphylococcus aureus it was greater than 1020 µg/mL. For the same compound, the MIC with Candida parapsilosis and in the assay on Pseudomonas aeruginosa was greater than 1020 µg/mL throughout. In addition, in [2], the log K is -0.362. For the same compound, in assay [3], the IC50 is 80.7 µM.

As to `CNC(=O)[C@@H](N)CNC(=O)/C=C/C(=O)OC.Cl`, the MIC in the assay with Escherichia coli was greater than 1020 µg/mL; in the assay with Candida albicans, 32 µg/mL; in assay [1] it was greater than 1020 µg/mL; with Bacillus subtilis, greater than 1020 µg/mL; with Nakaseomyces glabratus, greater than 1020 µg/mL; with Staphylococcus aureus, greater than 1020 µg/mL. Also, the MIC with Candida parapsilosis and with Pseudomonas aeruginosa was greater than 1020 µg/mL each time. The log K in assay [2] was -0.193. In addition, the IC50 in assay [3] was 127 µM.

For `COC(=O)/C=C/C(=O)NC[C@H](N)C(=O)N(C)C.Cl`, the MIC was greater than 1020 µg/mL in the assay with Escherichia coli; 512 µg/mL in the assay with Candida albicans; greater than 1020 µg/mL in [1]; greater than 1020 µg/mL with Bacillus subtilis; greater than 1020 µg/mL in the assay with Nakaseomyces glabratus; greater than 1020 µg/mL in the assay with Staphylococcus aureus. The MIC with Candida parapsilosis and with Pseudomonas aeruginosa was greater than 1020 µg/mL each time. This compound yielded a log K in assay [2] of 0.118. The IC50 in assay [3] worked out at 2890 µM.
